Assay results gathered from unrelated publications.
COQ8A: Atypical kinase COQ8A, mitochondrial (COQ8A, Homo sapiens, UniProt Q8NI60)
PIK3CD: Phosphatidylinositol 4,5-bisphosphate 3-kinase catalytic subunit delta isoform (PIK3CD, Homo sapiens, UniProt O00329)
NTSR1: Neurotensin receptor type 1 (NTSR1, Homo sapiens, UniProt P30989)

| target | test | conditions | measurement | result | SMILES |
| --- | --- | --- | --- | --- | --- |
| Sarcoplasmic/endoplasmic reticulum calcium ATPase 1 (ATP2A1, Oryctolagus cuniculus, UniProt P04191) | binding, fluorescence | pH 7.2 | Kd | 8000 nM | COc1cc(/C=C/C(O)=C/C(=O)/C=C/c2ccc(O)cc2)ccc1O |
| COQ8A | ligand displacement, TR-FRET |  | IC50 | 2730 nM | COc1ccc2c(c1)CCc1c-2n[nH]c1C(=O)N1CCc2nc3cc(-c4ccccc4)[nH]n3c(=O)c2C1 |
| PIK3CD | enzyme activity, inhibitor, ADP detection |  | IC50 | > 1000 nM | Cc1nc(N(C)c2ccc3c(c2)/C(=C/c2ccccc2Cl)C(=O)N3C)c2ccccc2n1 |
| COQ8A | ligand displacement, TR-FRET |  | IC50 | 1720 nM | CCCn1nc(C)c(-c2cc(C(=O)N3CCc4nc5cc(-c6ccccc6)[nH]n5c(=O)c4C3)[nH]n2)c1C |
| PIK3CD | enzyme activity, inhibitor, ADP detection |  | IC50 | > 1000 nM | Cc1nc(Nc2ccc3c(c2)C(C)(C)C(=O)N3)c2ccccc2n1 |
| COQ8A | ligand displacement, TR-FRET |  | IC50 | 970 nM | Cc1ccc(Nc2nc3nonc3nc2Nc2cccc(C(F)(F)F)c2)cc1Cl |
| PIK3CD | enzyme activity, inhibitor, ADP detection |  | IC50 | 225 nM | Cc1nc(Nc2ccc3c(c2)/C(=C/c2ccccc2)C(=O)N3Cc2ccccc2)c2ccccc2n1 |
| NTSR1 | β-arrestin recruitment, agonist |  | EC50 | 7460 nM | COc1ccccc1C1CCN(c2nc(C3(F)CC3)nc3ccc(N(C)CCN4CCOCC4)cc23)CC1 |
| [Pyruvate dehydrogenase (acetyl-transferring)] kinase isozyme 1, mitochondrial (PDK1, Homo sapiens, UniProt Q15118) | enzyme activity, inhibitor, ATP luminescence |  | IC50 | 140 nM | CC(C)Oc1ccc(S(=O)(=O)c2ccc(Oc3cc(OCC(N)=O)c(C(=O)C(Cl)Cl)cc3[N+](=O)[O-])cc2)cc1 |
| PIK3CD | enzyme activity, inhibitor, ADP detection |  | IC50 | 578 nM | Cc1nc(Nc2ccc3c(c2)/C(=C/c2ccccc2Cl)C(=O)N3)c2ccccc2n1 |
| COQ8A | ligand displacement, TR-FRET |  | IC50 | 2170 nM | CCc1ccc(NC(=O)CSc2nc(-c3cccc(OC)c3)nc3c2Cc2c(CO)cnc(C)c2O3)cc1 |
| Tyrosine-protein kinase BTK (BTK, Homo sapiens, UniProt Q06187, T474I) | binding, SPR |  | Kd | 18 nM | NC(=O)c1ncc(N2CCCCC2)nc1Nc1ccc(C2CCN(C[C@H]3CCN(c4ccc5c(c4)C(=O)N(C4CCC(=O)NC4=O)C5=O)C3)CC2)cc1 (stereo partly drawn) |
| PIK3CD | enzyme activity, inhibitor, ADP detection |  | IC50 | 126 nM | Cc1nc(Nc2ccc3c(c2)/C(=C/c2ccccc2C)C(=O)N3)c2ccccc2n1 |
| COQ8A | ligand displacement, TR-FRET |  | IC50 | 3850 nM | O=C(Nc1nc2n(n1)C(c1ccc(F)cc1)C=C(c1ccccc1)N2)c1cccc([N+](=O)[O-])c1 (stereo not drawn) |
| PIK3CD | enzyme activity, inhibitor, ADP detection |  | IC50 | 700 nM | COc1cc2ncnc(Nc3ccc4c(c3)/C(=C/c3ccccc3)C(=O)N4)c2cc1OC |
| NTSR1 | β-arrestin recruitment, agonist |  | EC50 | 40200 nM | COc1ccccc1C1CCN(c2nc(C3(C)CCCC3)nc3ccc(N(C)CCO)cc23)CC1 |
| Lysine-specific demethylase 4E (KDM4E, Homo sapiens, UniProt B2RXH2) | enzyme activity, inhibitor, AlphaScreen |  | IC50 | 6180 nM | CC(C)(C)OC(=O)N1CCN(Cc2ccn(Cc3ccc(Cl)cc3)c(=O)c2O)CC1 |
| Mineralocorticoid receptor (NR3C2, Homo sapiens, UniProt P08235) | reporter gene, agonist, luciferase |  | EC50 | 11.3 nM | C[C@]12C[C@H](O)[C@H]3[C@@H](CCC4=CC(=O)CC[C@@]43C)[C@@H]1CC[C@@H]2C(=O)CO |
